Measurements collected from several papers.
Each line is one published result; the experiments were not run side by side.
AXL: Tyrosine-protein kinase receptor UFO (AXL, Homo sapiens, UniProt P30530)

SMILES | target | effect on | action | method | tested at | measurement | result
N#CC1(c2ccccn2)CCN(Cc2cc(C(=O)O)c(=O)n3ccccc23)CC1 | AXL | cell-free assay |  | competition with immobilised ligand | 1 µM | remaining binding | 91%
Cn1cc(-c2cc(F)cc(N3CCn4c(cc5c4CCCC5)C3=O)c2CO)cc(Nc2ccc(N3CCN(C4COC4)CC3)cn2)c1=O | AXL | enzyme activity | inhibitor |  | 0.1 µM | inhibition | 12%
Nc1ncc(-c2nc(N3CCOCC3)nc(N3CCOCC3)n2)c(C(F)F)n1 | AXL | binding |  | competition with immobilised ligand | 10 µM | remaining binding | 91%
Cc1nn(C)cc1-c1nc2c(N3CCN(Cc4ccc(Cl)cc4)CC3)c(Cl)cnc2[nH]1 | AXL | binding |  | competition with immobilised ligand | 1 µM | remaining binding | 2.2%
COc1ncccc1-c1cnn2ccc(N3CCN(C(=O)OC(C)C)CC3)nc12 | AXL | binding |  | competition with immobilised ligand | 1 µM | remaining binding | 100%
C#Cc1n[nH]c2c(-c3cn(C(C)c4ccccn4)c(=O)[nH]c3=O)cc(F)cc12 (centres unmarked) | Tyrosine-protein kinase receptor UFO (AXL, Homo sapiens, UniProt P30530, R499C) | enzyme activity | inhibitor |  | 1 µM | inhibition | 67.6%
O=c1[nH]c2ccccc2n1C1CCN(Cc2ccc(-c3[nH]c4cc5ncnc5cc4nc3-c3ccccc3)cc2)CC1 | AXL | cell-free assay |  |  | 0.5 µM | remaining signal | 105%
COc1cc(Nc2ncc(F)c(Nc3ccc4c(n3)NC(=O)C(C)(C)O4)n2)cc(OC)c1OC | AXL | binding |  | competition with immobilised ligand | 10 µM | inhibition | 100%
CC(C)(C)c1cc(C=C(C#N)C#N)cc(Br)c1O | AXL | enzyme activity | inhibitor |  | 0.5 µM | remaining activity | 103%
Cn1cncc1[C@](O)(COc1ccc(C#N)cc1-c1ccc(OC(F)(F)F)cc1)c1ccc(C#N)cc1 | AXL | cell-free assay |  | competition with immobilised ligand | 1 µM | remaining binding | 100%
Cn1cc(-c2cccc(N3CCc4c(sc5c4CC(C)(C)C5)C3=O)c2CO)cc(Nc2ccncn2)c1=O | AXL | enzyme activity | inhibitor |  | 1 µM | inhibition | 3%
